# Assay results from ChEMBL document CHEMBL6182827 (RSC Med Chem, 2025).
# Active and inactive are the calls of the source. The calls are words filed in the database; no cut-off is given here.
# Columns and labels:
# [1] = molecular target: Delta-type opioid receptor (Rattus norvegicus, UniProt P33533); assay: Displacement of [3H]-Deltorphin from DOR in male Sprague-Dawley rat brain membrane assessed as inhibition constant incubated for 45 mins by liquid scintillation counter analysis; type: cell membranes
# Delta-type opioid receptor, sequence (P33533 whole entry): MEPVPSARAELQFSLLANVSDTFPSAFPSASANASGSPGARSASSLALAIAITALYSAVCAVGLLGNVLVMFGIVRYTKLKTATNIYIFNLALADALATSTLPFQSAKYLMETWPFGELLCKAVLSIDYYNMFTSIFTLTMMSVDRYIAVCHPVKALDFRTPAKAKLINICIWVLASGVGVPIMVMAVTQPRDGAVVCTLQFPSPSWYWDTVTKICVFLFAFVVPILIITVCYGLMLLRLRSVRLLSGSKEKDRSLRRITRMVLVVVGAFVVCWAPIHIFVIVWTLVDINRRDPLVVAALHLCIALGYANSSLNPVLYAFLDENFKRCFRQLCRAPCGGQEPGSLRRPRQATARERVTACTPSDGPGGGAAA
# [2] = molecular target: Kappa-type opioid receptor (Cavia porcellus, UniProt P41144); assay: Displacement of [3H]-U69593 from KOR in male Dunkin-Hartley guinea pig brain membrane assessed as inhibition constant incubated for 30 mins by liquid scintillation counter analysis; type: cell membranes
# Kappa-type opioid receptor, sequence (P41144 whole entry): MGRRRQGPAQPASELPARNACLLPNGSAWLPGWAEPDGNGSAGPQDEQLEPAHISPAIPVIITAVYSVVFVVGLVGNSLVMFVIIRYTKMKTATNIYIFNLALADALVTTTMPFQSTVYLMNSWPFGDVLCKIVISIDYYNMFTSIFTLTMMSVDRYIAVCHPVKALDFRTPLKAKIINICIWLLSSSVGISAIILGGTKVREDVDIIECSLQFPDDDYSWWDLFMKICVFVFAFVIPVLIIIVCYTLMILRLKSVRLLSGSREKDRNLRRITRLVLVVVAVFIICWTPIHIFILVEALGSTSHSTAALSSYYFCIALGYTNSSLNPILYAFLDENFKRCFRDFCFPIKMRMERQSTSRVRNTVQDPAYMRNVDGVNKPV
# Mu-type opioid receptor = Mu-type opioid receptor (Rattus norvegicus, UniProt P33535); assay: Displacement of [3H]-DAMGO from MOR in male Sprague-Dawley rat brain membrane assessed as inhibition constant incubated for 45 mins by liquid scintillation counter analysis; type: cell membranes
# Mu-type opioid receptor, sequence (P33535 whole entry): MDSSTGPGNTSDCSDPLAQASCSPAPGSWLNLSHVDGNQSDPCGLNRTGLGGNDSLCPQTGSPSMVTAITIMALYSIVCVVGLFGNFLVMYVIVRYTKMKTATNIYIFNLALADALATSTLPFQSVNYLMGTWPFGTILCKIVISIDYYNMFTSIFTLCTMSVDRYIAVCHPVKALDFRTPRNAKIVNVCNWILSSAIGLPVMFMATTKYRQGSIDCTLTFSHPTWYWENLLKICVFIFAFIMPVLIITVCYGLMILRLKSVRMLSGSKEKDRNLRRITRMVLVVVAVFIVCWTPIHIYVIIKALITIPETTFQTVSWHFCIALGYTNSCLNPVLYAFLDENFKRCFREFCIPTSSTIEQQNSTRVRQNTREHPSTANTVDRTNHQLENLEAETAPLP
# [3] = molecular target: Sigma non-opioid intracellular receptor 1 (Rattus norvegicus, UniProt Q9R0C9); assay: Displacement of [3H]-pentazocine from sigma 1 receptor in male Sprague-Dawley rat liver membrane assessed as inhibition constant by liquid scintillation counter analysis; type: cell membranes
# Sigma non-opioid intracellular receptor 1, sequence (Q9R0C9 whole entry): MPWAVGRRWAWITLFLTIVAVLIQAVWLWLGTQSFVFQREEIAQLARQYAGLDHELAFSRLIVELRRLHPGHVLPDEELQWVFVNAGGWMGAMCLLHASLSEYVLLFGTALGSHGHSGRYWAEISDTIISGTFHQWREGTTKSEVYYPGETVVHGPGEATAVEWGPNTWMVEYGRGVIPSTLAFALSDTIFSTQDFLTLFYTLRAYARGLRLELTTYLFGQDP
# [4] = molecular target: T1, Sigma intracellular receptor 2 (Rattus norvegicus, UniProt Q5U3Y7); assay: Displacement of [3H]-DTG from sigma 2 receptor in male Sprague-Dawley rat liver membrane assessed as inhibition constant in presence of pentazocine by liquid scintillation counter analysis; type: cell membranes
# T1 sequence (Q5U3Y7 whole entry): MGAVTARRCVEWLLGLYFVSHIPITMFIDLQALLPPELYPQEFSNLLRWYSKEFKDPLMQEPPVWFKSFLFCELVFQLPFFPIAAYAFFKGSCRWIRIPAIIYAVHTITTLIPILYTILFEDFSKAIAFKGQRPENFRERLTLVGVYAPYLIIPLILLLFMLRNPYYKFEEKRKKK
# [5] = Chemical stability of the compound in aqueous phosphate buffer at pH 7.4 assessed as half life at 200 uM by RP-HPLC analysis; type: physicochemical; conditions: pH 7.4, 200 µM
# How it was run: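 A 10 mM DMSO stock was added to pH 7.4 phosphate buffer prewarmed to 37 °C (final 200 μM) and held at 37 ± 0.5 °C for up to 300 min. Aliquots were mixed 1:1 with acetonitrile (100 μM), filtered and run on C18 RP-HPLC with DAD at 285 nm against a 10–250 μM calibration curve. Duplicates; t1/2 from a one-phase exponential decay fit.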
# Mus musculus [6] = assay: Antinociceptive activity in formalin-induced male CD1 mouse model assessed as effect on nociceptive behavior by measuring rapid pain response (phase I) at 3 to 7 mg/kg, ip pre-administered with compound for 20 mins followed by formalin induction and measured for 1 hrs; type: functional, organism-based; conditions: dose 3-7 mg/kg, time 80.0 min
# How it was run: (§1)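 Male CD1 mice, 8–12 weeks, randomized and acclimated 20 min. Drug in saline with 0.5% v/v DMSO given i.p. 20 min before formalin (5%, 10 μL) into the right hind-paw plantar surface. Licking, flicking or shaking of the injected paw recorded every 5 min for 1 h by a blinded observer.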
# Mus musculus [7] = assay: Antinociceptive activity in formalin-induced male CD1 mouse assessed as reduction in nociceptive behavior by measuring decrease in lifting/licking time at behavioral pain phase (II) at 5 to 7 mg/kg, ip pre-administered with compound for 20 mins followed by formalin induction and measured for 1 hrs; type: functional, organism-based; conditions: dose 5-7 mg/kg, time 80.0 min; how it was run: as §1
# Mus musculus [8] = assay: Antinociceptive activity in formalin-induced male CD1 mouse assessed as reduction in nociceptive behavior by measuring decrease in flinches at behavioral pain phase (II) at 5 to 7 mg/kg, ip pre-administered with compound for 20 mins followed by formalin induction and measured for 1 hrs; type: functional, organism-based; conditions: dose 5-7 mg/kg, time 80.0 min; how it was run: as §1
# [9] = Stability of the compound in C57 mouse plasma at 200 uM measured up to 5 mins by RP-HPLC analysis; type: ADME, cell-free
# How it was run: (§2)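 A 10 mM DMSO stock was added to C57 mouse plasma prewarmed to 37 °C (final 200 μM) and held at 37 ± 0.5 °C. Samples taken at 0, 1, 5, 20 and 60 min were deproteinized 1:1 with acetonitrile containing 0.1% HCOOH (100 μM), centrifuged, filtered, and analysed by C18 RP-HPLC-DAD. Duplicates; t1/2 from a one-phase exponential decay fit with the plateau fixed at 0.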
# [10] = Stability of the compound in C57 mouse plasma assessed as half life at 200 uM measured up to 60 mins by RP-HPLC analysis; type: ADME, cell-free; conditions: 1 h; how it was run: as §2
# [11] = Stability of the compound in C57 mouse plasma assessed as retention time at 200 uM measured up to 60 mins by RP-HPLC analysis; type: ADME, cell-free; conditions: 1 h; how it was run: as §2
# Mus musculus [12] = assay: Antinociceptive activity in formalin-induced male CD1 mouse model assessed as effect on nociceptive behavior by measuring behavioral pain (phase II) at 3 mg/kg, ip pre-administered with compound for 20 mins followed by formalin induction and measured for 1 hrs; type: functional, organism-based; conditions: time 80.0 min; how it was run: as §1
# [13] = Stability of the compound in C57 mouse plasma at 200 uM measured at >= 20 mins by RP-HPLC analysis; type: ADME, cell-free; how it was run: as §2
SMILES,Ki [1],Ki [2],Ki (Mu-type opioid receptor),Ki [3],Ki [4],t1/2 [5],Activity (Mus musculus [6]),Activity (Mus musculus [7]),Activity (Mus musculus [8]),Stability [9],t1/2 [10],Retention_time [11],Activity (Mus musculus [12]),Stability [13]
COC(=O)CCN1CC[C@]2(C)c3cc(O)ccc3C[C@H]1[C@H]2C,> 5 µM,> 5 µM,> 5 µM,> 10 µM,> 10 µM,,,,,,,,,
COC(=O)CCCN1CC[C@]2(C)c3cc(O)ccc3C[C@H]1[C@H]2C,> 5 µM,> 5 µM,> 5 µM,0.159 µM,> 10 µM,,,,,,,,,
C[C@@H]1[C@@H]2Cc3ccc(O)cc3[C@@]1(C)CCN2CCC(=O)O,> 5 µM,> 5 µM,> 5 µM,> 10 µM,> 10 µM,,,,,,,,,
C[C@@H]1[C@@H]2Cc3ccc(O)cc3[C@@]1(C)CCN2CCCC(=O)O,> 5 µM,> 5 µM,> 5 µM,> 10 µM,> 10 µM,,,,,,,,,
CCOC(=O)C(CCN1CC[C@]2(C)c3cc(O)ccc3C[C@H]1[C@H]2C)c1ccccc1 (mixture of isomers),> 5 µM,> 5 µM,> 5 µM,0.0275 µM,> 1 µM,5 h,Not active; Compound Did Not Significantly Modify Licking And Flicking/Shanking Time Of Injected Paw,Active,Active,Stable,0.5178 h,10.52 min,Not active; Compound Did Not Significantly Modify Licking And Flicking/Shanking Time Of Injected Paw,Unstable
C[C@@H]1[C@@H]2Cc3ccc(O)cc3[C@@]1(C)CCN2CCC(C(=O)O)c1ccccc1 (mixture of isomers),> 5 µM,> 5 µM,> 5 µM,> 10 µM,> 10 µM,,,,,,,,,
C[C@@H]1[C@@H]2Cc3ccc(O)cc3[C@@]1(C)CCN2CC(C(=O)O)c1ccccc1 (mixture of isomers),> 5 µM,> 5 µM,> 5 µM,0.664 µM,> 10 µM,,,,,,,,,
CCOC(=O)C(CCCN1CC[C@]2(C)c3cc(O)ccc3C[C@H]1[C@H]2C)c1ccccc1 (mixture of isomers),> 5 µM,> 5 µM,> 5 µM,0.594 µM,> 10 µM,,,,,,,,,
C[C@@H]1[C@@H]2Cc3ccc(O)cc3[C@@]1(C)CCN2CCCC(C(=O)O)c1ccccc1 (mixture of isomers),> 5 µM,> 5 µM,> 5 µM,> 10 µM,> 10 µM,,,,,,,,,
CCOC(=O)C(CN1CC[C@]2(C)c3cc(O)ccc3C[C@H]1[C@H]2C)c1ccccc1 (mixture of isomers),> 5 µM,> 5 µM,> 5 µM,> 10 µM,> 10 µM,,,,,,,,,
